Here are results for eleven molecules from ChEMBL document CHEMBL4004855, “Synthesis of hetero annulated isoxazolo-, pyrido- and pyrimido carbazoles: Screened for in vitro antitumor activity and structure activity relationships, a novel 2-amino-4-(3'-bromo-4'-methoxyphenyl)-8-chloro-11H-pyrimido[4,5-a]carbazole as an antitumor agent” (Eur J Med Chem, 2017).

What all share (assay type): functional, cell-based
The test system of experiment [1] is MCF7. As to the kind of experiment: Cytotoxicity against human MCF7 cells assessed as reduction in cell viability after 48 hrs by MTT assay. The following applies: for pIC50: MCF7, 48 h. The essentials:
(§1)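 Cells kept in DMEM with 10% FBS, glutamine, HEPES and antibiotics at 37°C, 5% CO2. Seeded at 1×10⁴ cells/well and grown 48 h to 75% confluence, then exposed to serially diluted compounds for 48 h. MTT added for 4 h at 37 °C, formazan dissolved in DMSO, OD read at 620 nm. Viability is given as % of control OD, and IC50 is read from the viability-versus-concentration plot. Three independent experiments in triplicate.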

In experiment [2] the test system is A549. As to the kind of experiment: Cytotoxicity against human A549 cells assessed as reduction in cell viability after 48 hrs by MTT assay. As to conditions: for pIC50: A549, 48 h. The gist of the method: as §1
The test system of experiment [3] is MCF7. The experiment can be described thus: Induction of morphological changes in human MCF7 cells assessed as cell shrinkage after 24 hrs by phase contrast microscopy.
Experiment [4] concerns MCF7. The experiment can be described thus: Induction of morphological changes in human MCF7 cells assessed as membrane blebbing after 24 hrs by phase contrast microscopy.
Experiment [5] relates to MCF7. The experiment can be described thus: Induction of morphological changes in human MCF7 cells assessed as formation of floating cells after 24 hrs by phase contrast microscopy.
In experiment [6] the test system is MCF7. The experiment can be described thus: Induction of apoptosis in human MCF7 cells assessed as chromatin condensation after 24 hrs by AO/EB-dual staining based fluorescent microscopic analysis. The essentials: (§2)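 Treated cells were collected, washed in PBS (pH 7.2), and stained with an AO/EtBr mixture (1:1; […] each in water) for 2 min. They were then washed twice with PBS and viewed by fluorescence microscopy at 400× with a 480 nm excitation filter. Green marks intact membranes; orange/red marks damaged membranes and condensed nuclei. Untreated cells served as control.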

In experiment [7] the test system is A549. As to the kind of experiment: Induction of apoptosis in human A549 cells assessed as chromatin condensation after 24 hrs by AO/EB-dual staining based fluorescent microscopic analysis. The gist of the method: as §2
Experiment [8] relates to MCF7. As to the kind of experiment: Induction of apoptosis in human MCF7 cells assessed as nuclear fragmentation after 24 hrs by DAPI-staining based fluorescence microscopic analysis. The essentials: (§3)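 Cells were grown on glass coverslips, treated for 24 h, fixed, and permeabilised with 0.2% Triton X-100 for 10 min at room temperature. They were then stained with DAPI for 3 min and examined by fluorescence microscopy for condensed chromatin and nuclear fragmentation. Untreated cells served as control.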

Experiment [9] concerns A549. The experiment can be described thus: Induction of morphological changes in human A549 cells assessed as cell shrinkage after 24 hrs by phase contrast microscopy.
Experiment [10] concerns A549. The experiment can be described thus: Induction of morphological changes in human A549 cells assessed as membrane blebbing after 24 hrs by phase contrast microscopy.
Experiment [11] relates to A549. The experiment can be described thus: Induction of morphological changes in human A549 cells assessed as formation of floating cells after 24 hrs by phase contrast microscopy.
Experiment [12] relates to A549. As to the kind of experiment: Induction of apoptosis in human A549 cells assessed as nuclear fragmentation after 24 hrs by DAPI-staining based fluorescence microscopic analysis. The essentials:
as §3

Each structure is given as a SMILES string. pIC50: −log10 of the molar value. Activity calls are given as the source filed them. The calls are words filed in the database; no cut-off is given here.

On to `COc1ccc(-c2onc3c2CCc2c-3[nH]c3c(C)cccc23)cc1Br`, for which, in the experiment with MCF7 [1], the Activity result was “Dose-dependent effect” and the negative logarithm of the IC50 (pIC50) was 4.49. Moreover, in the experiment with A549 [2], the Activity entry is “Dose-dependent effect” and the pIC50 was 4.46.
Take `COc1ccc(-c2onc3c2CCc2c-3[nH]c3ccccc23)cc1Br`: the Activity entry with MCF7 [1] and with A549 [2] was “Dose-dependent effect” in each case. The pIC50 is 4.51 in the experiment with MCF7 [1] and 4.48 in the experiment on A549 [2].
Take `CCOc1nc2c(c(-c3ccc(OC)c(Br)c3)c1C#N)CCc1c-2[nH]c2ccc(C)cc12`: the Activity entry in the experiment on MCF7 [1], in the experiment with A549 [2], in the experiment with MCF7 [3], with MCF7 [4], with MCF7 [5] and with A549 [9] was “Dose-dependent effect” each time. Further, the Activity entry in the experiment on A549 [10] and in the experiment with A549 [11] was “Dose-dependent effect” in each case. Further, the pIC50 was 4.60 with MCF7 [1] and 4.54 with A549 [2]. The outcome in the experiment on MCF7 [6] was inactive. Besides, the outcome in the experiment on A549 [7] and in the experiment on MCF7 [8] was Active.
With `COc1ccc(-c2nc(N)nc3c2ccc2c4cc(Cl)ccc4[nH]c23)cc1Br`, the Activity entry in the experiment on MCF7 [1], with A549 [2], in the experiment on MCF7 [3], in the experiment on MCF7 [4], in the experiment with MCF7 [5] and in the experiment with A549 [9] was “Dose-dependent effect” in each case. Also, the Activity result in the experiment with A549 [10] and in the experiment on A549 [11] was “Dose-dependent effect” throughout. The pIC50 in the experiment on MCF7 [1] was 4.70; with A549 [2], 4.60. The result in the experiment on MCF7 [6] and in the experiment on A549 [7] was Active. Moreover, in the experiment on A549 [12], the outcome was inactive.
`COc1ccc(-c2nc(N)nc3c2ccc2c4ccccc4[nH]c23)cc1Br`: the Activity result in the experiment on MCF7 [1] and with A549 [2] was “Dose-dependent effect” in each case. For the same molecule, the values for the pIC50 in the experiment with MCF7 [1] and in the experiment on A549 [2] were 4.59 and 4.54, respectively.
`CCOc1nc2c(c(-c3ccc(OC)c(Br)c3)c1C#N)CCc1c-2[nH]c2ccccc12`: in the experiment with MCF7 [1], the Activity result was “Dose-dependent effect” and the pIC50 is 4.46. In the experiment on A549 [2], the Activity result was “Dose-dependent effect” and the negative logarithm of the IC50 (pIC50) was 4.43.
As to `COc1ccc(-c2nc(N)nc3c2ccc2c4cc(C)ccc4[nH]c23)cc1Br`, the Activity result in the experiment on MCF7 [1], with A549 [2], in the experiment on MCF7 [3], with MCF7 [4], in the experiment with MCF7 [5] and with A549 [9] was “Dose-dependent effect” in each case. The Activity entry in the experiment with A549 [10] and in the experiment on A549 [11] was “Dose-dependent effect” each time. Besides, the negative logarithm of the IC50 (pIC50) in the experiment on MCF7 [1] was 4.66; with A549 [2], 4.62. For the same molecule, in the experiment with MCF7 [6], the result was inactive. The result with MCF7 [8] and in the experiment on A549 [12] was Active.
Regarding `COc1ccc(-c2nc(N)nc3c2ccc2c4cccc(C)c4[nH]c23)cc1Br`, the Activity entry in the experiment on MCF7 [1] and in the experiment on A549 [2] was “Dose-dependent effect” in each case. The figures for the negative logarithm of the IC50 (pIC50) in the experiment on MCF7 [1] and in the experiment with A549 [2] were 4.55 and 4.51, respectively.
With `CCOc1nc2c(c(-c3ccc(OC)c(Br)c3)c1C#N)CCc1c-2[nH]c2ccc(Cl)cc12`, the Activity result with MCF7 [1], in the experiment on A549 [2], with MCF7 [3], in the experiment on MCF7 [4], with MCF7 [5] and with A549 [9] was “Dose-dependent effect” each time. Besides, the Activity result in the experiment on A549 [10] and in the experiment on A549 [11] was “Dose-dependent effect” in each case. Besides, the results for the negative logarithm of the IC50 (pIC50) with MCF7 [1] and in the experiment with A549 [2] were 4.60 and 4.49, respectively. Moreover, the outcome with MCF7 [6] was Active. Also, the outcome in the experiment on A549 [12] was inactive.
Turning to `CCOc1nc2c(c(-c3ccc(OC)c(Br)c3)c1C#N)CCc1c-2[nH]c2c(C)cccc12`, in the experiment on MCF7 [1], the Activity result was “Dose-dependent effect” and the negative logarithm of the IC50 (pIC50) was 4.44. Moreover, in the experiment on A549 [2], the Activity result was “Dose-dependent effect” and the pIC50 is 4.41.
For `COc1ccc(-c2onc3c2CCc2c-3[nH]c3ccc(C)cc23)cc1Br`, the Activity result in the experiment with MCF7 [1], in the experiment with A549 [2], in the experiment with MCF7 [3], in the experiment with MCF7 [4], in the experiment with MCF7 [5] and with A549 [9] was “Dose-dependent effect” throughout. In addition, the Activity entry in the experiment on A549 [10] and in the experiment on A549 [11] was “Dose-dependent effect” in each case. Besides, the pIC50 is 4.68 with MCF7 [1] and 4.55 with A549 [2]. Also, the result in the experiment with MCF7 [6] was inactive. Also, the outcome with A549 [7], in the experiment with MCF7 [8] and in the experiment with A549 [12] was Active.
